The source of these data is ChEMBL document CHEMBL1153430 (J Med Chem, 2009).

Series [1] can be described thus: Negative inotropic activity in guinea pig left atrium assessed as decrease in atrial tension at 50 uM relative to control. Type of series: functional, Cavia porcellus, Cardiac atrium. Details: scale not given: the % may be the effect or the level left.
Series [2] in a line: Negative chronotropic activity in guinea pig spontaneously beating right atrium assessed as decrease in atrial rate at 5 uM relative to control. Type of series: functional, Cavia porcellus, Cardiac atrium. Further details: scale not given: the % may be the effect or the level left.
Series [3] is described as follows: Negative inotropic activity in guinea pig left atrium assessed as decrease in atrial tension. The conditions noted are these: Cavia porcellus, Cardiac atrium. The class given is functional, tissue-based.
For series [4], the system named is Aorta. The series can be described thus: Vasorelaxant activity in potassium-depolarized guinea pig thoracic aorta assessed as inhibition of calcium-induced contraction at 50 uM. Type of series: functional, Cavia porcellus. Further details: scale not given: the % may be the effect or the level left.
Series [5] addresses T1, Voltage-gated L-type calcium channel (Rattus norvegicus, UniProt P22002+Q02485+P27732). The experiment in a line: Stimulation of [3H]diltiazem binding to L-type calcium channel in Sprague-Dawley rat cardiac myocytes at 1 uM by liquid scintillation counting. Type of series: cell-based.
For series [6], the system named is Heart. The series can be described thus: Effect on cardiac activity in guinea pig spontaneously beating heart assessed as change in heart rate at 1 uM relative to control. The class given is functional, Cavia porcellus. In a few lines:
(§1)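 Isolated perfused, spontaneously beating guinea pig heart. Readouts: +(dP/dt)max (maximal rate of rise of left ventricular pressure), heart rate from ECG, coronary perfusion pressure, PR interval. Given as percent change from basal at the highest concentration tested (1 µM), mean ± SEM. pEC50 taken from log concentration-response curves, n = 4-6.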

Series [7] in a line: Negative chronotropic activity in guinea pig spontaneously beating right atrium assessed as decrease in atrial rate at 1 uM relative to control. Type of series: functional, Cavia porcellus, Cardiac atrium. Details: scale not given: the % may be the effect or the level left.
The subject of series [8] is Heart. The series can be described thus: Effect on cardiac activity in guinea pig spontaneously beating heart assessed as change in left ventricular pressure at 1 uM relative to control. The class given is functional, Cavia porcellus. The method in brief:
as §1

For series [9], the system named is Heart. The experiment in a line: Effect on cardiac activity in guinea pig spontaneously beating heart assessed as change in coronary perfusion pressure at 1 uM relative to control. The class given is functional, Cavia porcellus. The method in brief: as §1
Series [10] has as its system Aorta. The experiment in a line: Vasorelaxant activity in potassium-depolarized guinea pig thoracic aorta assessed as inhibition of calcium-induced contraction at 100 uM. Details: scale not given: the % may be the effect or the level left. The class given is functional, Cavia porcellus.
Series [11] in a line: Negative inotropic activity in guinea pig left atrium assessed as decrease in atrial tension at 10 uM relative to control. Type of series: functional, Cavia porcellus, Cardiac atrium. Details: scale not given: the % may be the effect or the level left. In a few lines:
(§2)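 Guinea pig isolated atria, compound given at increasing doses. Left atrium driven at 1 Hz: percent decrease in developed tension (inotropy, EC50). Spontaneously beating right atrium: percent decrease in rate (chronotropy, EC30). Probit analysis (Litchfield-Wilcoxon), n = 6-7. Potencies not calculated when maximal effect <50%.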

Series [12] deals with T1, Voltage-gated L-type calcium channel. The experiment in a line: Displacement of [3H]diltiazem from L-type calcium channel in Sprague-Dawley rat cardiac myocytes by liquid scintillation counting. The class given is cell-based. The following applies: rat.
The test system of series [13] is Heart. The series can be described thus: Effect on cardiac activity in guinea pig spontaneously beating heart assessed as change in coronary perfusion pressure. The following applies: Cavia porcellus, read-out: pEC50 (converted).
Series [14] deals with Heart. The series can be described thus: Effect on cardiac activity in guinea pig spontaneously beating heart assessed as change in left ventricular pressure. The following applies: Cavia porcellus, read-out: pEC50 (converted).
Series [15] is described as follows: Negative chronotropic activity in guinea pig spontaneously beating right atrium assessed as decrease in atrial rate. Type of series: functional. The following applies: Cavia porcellus, Cardiac atrium. In a few lines:
as §2

The subject of series [16] is Heart. The experiment in a line: Effect on cardiac activity in guinea pig spontaneously beating heart assessed as change in atrioventricular conduction time at 1 uM relative to control. Type of series: functional, Cavia porcellus. The method in brief: as §1

With `C/C(=C/S(C)(=O)=O)n1c(C(=O)c2ccc(Br)cc2)noc1=O`, the Activity stood at 73% in [1], 7% in series [2], 6% with Aorta [4] and 25% in [5]. Moreover, in series [3], the EC50 worked out at 280 nM.

On to `COc1ccc([C@@H]2Sc3ccccc3N(CCN(C)C)C(=O)[C@@H]2OC(C)=O)cc1` [DILTIAZEM], for which the Activity is -25% in the series with Heart [6]; 94% in [7]; -59% with Heart [8]; -51% in the series with Heart [9]; 88% in the series with Aorta [10]; 78% in series [11]. Also, the Activity result in series [12] is on record as “Dose-dependent effect”; in the series with Heart [16] it was 34%. Besides, the EC50 is 790 nM in [3], 21.9 nM in the series with Heart [13] and 9.33 nM in the series on Heart [14]. In series [15], the EC30 stood at 70 nM.
